In ChEMBL document CHEMBL4014319, “Tolvaptan-Type Vasopressin Receptor Ligands: Important Role of Axial Chirality in the Active Form” (J Med Chem, 2017) one finds Ki data, which are given here for nine molecules.

Broadly, the Ki is the dissociation constant of the complex between target and ligand, obtained from inhibition or displacement.

One assay has as its target Vasopressin V1a receptor (Homo sapiens, UniProt P37288). The experiment in a line: Displacement of [125I] phenylacetyl-D-Tyr(Me)-Phe-Gln-Asn-Arg-Pro-Arg-Tyr-NH2 from human recombinant vasopressin V1a receptor expressed in HEK293 after 2 hrs by liquid scintillation counting method. It counts as cell-based. The method in brief: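 Recombinant human V1a receptor expressed in HEK-293 cells, tested in 50 mM Tris-HCl pH 7.4 buffer with 5 mM MgCl2 and 0.1% BSA. Incubation 2 h at 25 °C in 1% DMSO. Compounds were ≥99% pure by HPLC and were kept at low temperature after isolation to prevent isomerization. Ki is the mean of duplicate measurements.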

For a further assay, the target named is Vasopressin V2 receptor (Homo sapiens, UniProt P30518). In words: Displacement of [3H] (Arg8)-vasopressin from human vasopressin V2 receptor expressed in CHOK1 cell membranes after 2 hrs by liquid scintillation counting method. The method in brief:
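Membranes (9 μg aliquot) prepared from CHO-K1 cells stably transfected with human V2 receptor, in 50 mM Tris-HCl pH 7.4, 10 mM MgCl2, 0.1% BSA. Incubated with 4 nM [3H](Arg8)-vasopressin for 2 h at 25 °C in 1% DMSO. Compounds were ≥99% pure by HPLC. Ki is the mean of duplicate measurements.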
In general terms: Loss of bound radioactivity is the signal in a displacement assay; it reports binding, not function.

Chain of Vasopressin V2 receptor (P30518 whole entry): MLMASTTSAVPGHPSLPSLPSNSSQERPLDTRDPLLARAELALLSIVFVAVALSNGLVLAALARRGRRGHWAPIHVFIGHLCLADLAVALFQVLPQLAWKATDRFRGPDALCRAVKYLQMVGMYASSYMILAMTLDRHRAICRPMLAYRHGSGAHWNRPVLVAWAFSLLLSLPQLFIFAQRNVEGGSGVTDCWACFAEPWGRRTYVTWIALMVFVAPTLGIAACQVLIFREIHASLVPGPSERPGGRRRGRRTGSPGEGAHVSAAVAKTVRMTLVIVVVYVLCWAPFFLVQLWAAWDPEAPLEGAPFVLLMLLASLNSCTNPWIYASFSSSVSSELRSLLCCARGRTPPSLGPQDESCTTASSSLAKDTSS
Chain of Vasopressin V1a receptor (P37288 whole entry): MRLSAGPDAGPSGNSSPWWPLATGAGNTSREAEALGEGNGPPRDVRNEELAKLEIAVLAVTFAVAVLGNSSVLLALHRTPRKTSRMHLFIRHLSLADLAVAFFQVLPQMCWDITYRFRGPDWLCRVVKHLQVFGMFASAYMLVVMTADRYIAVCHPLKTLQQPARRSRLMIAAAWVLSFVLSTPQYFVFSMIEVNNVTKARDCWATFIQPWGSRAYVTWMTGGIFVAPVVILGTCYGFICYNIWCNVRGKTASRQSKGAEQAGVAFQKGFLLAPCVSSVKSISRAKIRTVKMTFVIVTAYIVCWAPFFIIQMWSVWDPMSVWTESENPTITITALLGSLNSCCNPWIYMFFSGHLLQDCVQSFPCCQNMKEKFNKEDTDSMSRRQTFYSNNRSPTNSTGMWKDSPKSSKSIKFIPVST

Consider `Cc1ccccc1C(=O)Nc1ccc(C(=O)N2CCC[C@@H](O)c3ccccc32)cc1`, for which the results for the Ki on Vasopressin V1a receptor and on Vasopressin V2 receptor were 1.03 nM and 8.3 nM, respectively.

For `Cc1ccccc1C(=O)Nc1ccc(C(=O)N2CCCC(O)c3cccc(C)c32)cc1` (stereo not drawn), the Ki at Vasopressin V1a receptor was 6.26 nM; on Vasopressin V2 receptor it was 170 nM.

Consider `Cc1ccccc1C(=O)Nc1ccc(C(=O)N2CCCC(O)c3ccccc32)cc1` (racemic), for which the Ki at Vasopressin V1a receptor came to 1.58 nM; on Vasopressin V2 receptor, 7.56 nM.

As for `Cc1ccccc1C(=O)Nc1ccc(C(=O)N2CCC[C@@H](O)c3c(C)cccc32)cc1` (atropisomer aR), the inhibition constant (Ki) was found to be 78 nM on Vasopressin V1a receptor and 1790 nM on Vasopressin V2 receptor.

Take `Cc1ccccc1C(=O)Nc1ccc(C(=O)N2CCC[C@H](O)c3ccccc32)cc1`: the Ki on Vasopressin V1a receptor came to 1.85 nM; at Vasopressin V2 receptor it was 4.87 nM.

As for `Cc1ccccc1C(=O)Nc1ccc(C(=O)N2CCC[C@H](O)c3cccc(C)c32)cc1`, the values for the inhibition constant (Ki) at Vasopressin V1a receptor and on Vasopressin V2 receptor were 4.68 nM and 54 nM, respectively.

`Cc1ccccc1C(=O)Nc1ccc(C(=O)N2CCC[C@@H](O)c3cccc(C)c32)cc1`: the Ki was 2.84 nM on Vasopressin V1a receptor and 140 nM on Vasopressin V2 receptor.

Take `Cc1ccccc1C(=O)Nc1ccc(C(=O)N2CCC[C@H](O)c3c(C)cccc32)cc1`: the Ki at Vasopressin V1a receptor is 2.06 nM; at Vasopressin V2 receptor it was 46 nM.

As for `Cc1ccccc1C(=O)Nc1ccc(C(=O)N2CCCC(O)c3c(C)cccc32)cc1` (racemic), the inhibition constant (Ki) on Vasopressin V1a receptor turned out to be 6.75 nM; on Vasopressin V2 receptor, 160 nM.
